Reference: ChEMBL document CHEMBL3351334, “Protective effects of resveratrol on hepatotoxicity induced by isoniazid and rifampicin via SIRT1 modulation” (2014)
Active and inactive are the calls of the source. No cut-off for these calls is given here.

What was measured:
Mus musculus [1] = test: Hepatoprotective activity against isoniazid-rifampicin induced liver injury in BALB/c mouse assessed as effect on NAD+ concentration at 100 mg/kg, po bid for 3 days starting 30 mins prior isoniazid-rifampicin administration measured 24 hrs post-last dose of isoniazid-rifampicin relative to control; assay type: functional, organism-based; design: dose 100 mg/kg
Outline: (§1)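 Liver NAD+ and NADH quantified with a commercial colorimetric kit per manufacturer's instructions, reduced product read at 565 nm. Tissue collected 24 h after the final oral isoniazid (50 mg/kg) + rifampicin (100 mg/kg) dose of a 3-day course. 6 male BALB/c mice per group.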

Mus musculus [2] = test: Hepatoprotective activity against isoniazid-rifampicin induced liver injury in BALB/c mouse assessed as reduction ALT level at 100 mg/kg, po bid for 3 days starting 30 mins prior isoniazid-rifampicin administration measured 24 hrs post-last dose of isoniazid-rifampicin relative to control; assay type: functional; design: scale not given: the % may be the effect or the level left
Outline: (§2)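 Serum AST and ALT measured with commercial kits in blood drawn 24 h after the last of three daily oral isoniazid (50 mg/kg) + rifampicin (100 mg/kg) doses. 6 male BALB/c mice per group, mean ± SEM, one-way ANOVA with Newman–Keuls test.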

Mus musculus [3] = test: Hepatoprotective activity against isoniazid-rifampicin induced liver injury in BALB/c mouse assessed as reduction in hepatic myeloperoxidase activity at 100 mg/kg, po bid for 3 days starting 30 mins prior isoniazid-rifampicin administration measured 24 hrs post-last dose of isoniazid-rifampicin relative to control; assay type: functional; design: scale not given: the % may be the effect or the level left
Outline: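 Neutrophil recruitment estimated from hepatic myeloperoxidase activity (modified Paszcuk method), expressed as OD/mg tissue. Livers collected 24 h after the last oral isoniazid 50 mg/kg + rifampicin 100 mg/kg dose of a 3-day course. 6 male BALB/c mice/group, mean ± SEM.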

Mus musculus [4] = test: Hepatoprotective activity against isoniazid-rifampicin induced liver injury in BALB/c mouse assessed as reduction AST level at 100 mg/kg, po bid for 3 days starting 30 mins prior isoniazid-rifampicin administration measured 24 hrs post-last dose of isoniazid-rifampicin relative to control; assay type: functional; design: scale not given: the % may be the effect or the level left; outline: as §2
Mus musculus [5] = test: Hepatoprotective activity against isoniazid-rifampicin induced liver injury in BALB/c mouse assessed as reduction in MCP-1 level at 100 mg/kg, po bid for 3 days starting 30 mins prior isoniazid-rifampicin administration measured 24 hrs post-last dose of isoniazid-rifampicin relative to control; assay type: functional, organism-based; design: dose 100 mg/kg
Mus musculus [6] = test: Hepatoprotective activity against isoniazid-rifampicin induced liver injury in BALB/c mouse assessed as reversal of GSH depletion at 100 mg/kg, po bid for 3 days starting 30 mins prior isoniazid-rifampicin administration measured 24 hrs post-last dose of isoniazid-rifampicin relative to control; assay type: functional
Outline: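 Reduced glutathione assayed with DTNB. Liver homogenized 1:9 w/v in 0.9% saline, spun 3500g 20 min 4 °C. Supernatant deproteinized with 4% sulfosalicylic acid, spun again, then mixed with 0.1 M phosphate buffer and 0.01 M DTNB. Absorbance at 412 nm. 6 mice/group, mean ± SEM.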

Mus musculus [7] = test: Hepatoprotective activity against isoniazid-rifampicin induced liver injury in BALB/c mouse assessed as reduction in PPAR-gamma mRNA level at 100 mg/kg, po bid for 3 days starting 30 mins prior isoniazid-rifampicin administration measured 24 hrs post-last dose of isoniazid-rifampicin relative to control; assay type: functional, organism-based; design: dose 100 mg/kg
Outline: (§3)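 Livers taken 24 h after the last of three daily oral isoniazid 50 mg/kg + rifampicin 100 mg/kg doses (in 1% DMSO/saline). Hepatic mRNA measured by qPCR with mouse GAPDH probe as endogenous control, reactions in duplicate, relative expression by the 2ΔΔC method. n = 6 male BALB/c mice/group, mean ± SEM.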

Mus musculus [8] = test: Hepatoprotective activity against isoniazid-rifampicin induced liver injury in BALB/c mouse assessed as effect on nicotinamide phosphoribosyltransferase mRNA level at 100 mg/kg, po bid for 3 days starting 30 mins prior isoniazid-rifampicin administration measured 24 hrs post-last dose of isoniazid-rifampicin relative to control; assay type: functional, organism-based; design: dose 100 mg/kg; outline: as §3
Mus musculus [9] = test: Hepatoprotective activity against isoniazid-rifampicin induced liver injury in BALB/c mouse assessed as effect on NADH concentration at 100 mg/kg, po bid for 3 days starting 30 mins prior isoniazid-rifampicin administration measured 24 hrs post-last dose of isoniazid-rifampicin relative to control; assay type: functional, organism-based; design: dose 100 mg/kg; outline: as §1
Mus musculus [10] = test: Hepatoprotective activity against isoniazid-rifampicin induced liver injury in BALB/c mouse assessed as increase in catalase activity depletion at 100 mg/kg, po bid for 3 days starting 30 mins prior isoniazid-rifampicin administration measured 24 hrs post-last dose of isoniazid-rifampicin relative to control; assay type: functional
Outline: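 Liver homogenized 1:9 w/v in 0.9% saline and spun 3500g, 10 min, 4 °C. Supernatant in 50 mM PBS pH 7.0 with 20 mM H2O2 substrate. H2O2 decomposition followed continuously at 240 nm (Aebi method), expressed as mmol H2O2/min/mg protein. n = 6 mice, mean ± SEM.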

Mus musculus [11] = test: Hepatoprotective activity against isoniazid-rifampicin induced liver injury in BALB/c mouse assessed as reduction in hepatic lesion at 100 mg/kg, po bid for 3 days starting 30 mins prior isoniazid-rifampicin administration measured 24 hrs post-last dose of isoniazid-rifampicin relative to control; assay type: functional, organism-based; design: dose 100 mg/kg
Outline: (§4)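 Liver fixed in 10% formaldehyde and paraffin-embedded. 4 μm sections stained with hematoxylin and eosin, examined by light microscopy by a veterinary pathologist blinded to groups. Tissue taken 24 h after the last of 3 daily oral isoniazid (50 mg/kg) + rifampicin (100 mg/kg) doses.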

Mus musculus [12] = test: Hepatoprotective activity against isoniazid-rifampicin induced liver injury in BALB/c mouse assessed as prevention of liver statosis development at 100 mg/kg, po bid for 3 days starting 30 mins prior isoniazid-rifampicin administration measured 24 hrs post-last dose of isoniazid-rifampicin relative to control; assay type: functional, organism-based; design: dose 100 mg/kg; outline: as §4
Mus musculus [13] = test: Hepatoprotective activity against isoniazid-rifampicin induced liver injury in BALB/c mouse assessed as reduction in PGC-1alpha mRNA level at 100 mg/kg, po bid for 3 days starting 30 mins prior isoniazid-rifampicin administration measured 24 hrs post-last dose of isoniazid-rifampicin relative to control; assay type: functional, organism-based; design: dose 100 mg/kg; outline: as §3
Mus musculus [14] = test: Hepatoprotective activity against isoniazid-rifampicin induced liver injury in BALB/c mouse assessed as change in SIRT7 mRNA level at 100 mg/kg, po bid for 3 days starting 30 mins prior isoniazid-rifampicin administration measured 24 hrs post-last dose of isoniazid-rifampicin relative to control; assay type: functional, organism-based; design: dose 100 mg/kg; outline: as §3
Mus musculus [15] = test: Hepatoprotective activity against isoniazid-rifampicin induced liver injury in BALB/c mouse assessed as change in SIRT3 mRNA level at 100 mg/kg, po bid for 3 days starting 30 mins prior isoniazid-rifampicin administration measured 24 hrs post-last dose of isoniazid-rifampicin relative to control; assay type: functional, organism-based; design: dose 100 mg/kg; outline: as §3
Mus musculus [16] = test: Hepatoprotective activity against isoniazid-rifampicin induced liver injury in BALB/c mouse assessed as change in SIRT4 mRNA level at 100 mg/kg, po bid for 3 days starting 30 mins prior isoniazid-rifampicin administration measured 24 hrs post-last dose of isoniazid-rifampicin relative to control; assay type: functional, organism-based; design: dose 100 mg/kg; outline: as §3
Mus musculus [17] = test: Hepatoprotective activity against isoniazid-rifampicin induced liver injury in BALB/c mouse assessed as reduction in IL6 level at 100 mg/kg, po bid for 3 days starting 30 mins prior isoniazid-rifampicin administration measured 24 hrs post-last dose of isoniazid-rifampicin relative to control; assay type: functional, organism-based; design: dose 100 mg/kg
Mus musculus [18] = test: Hepatoprotective activity against isoniazid-rifampicin induced liver injury in BALB/c mouse assessed as change in SIRT5 mRNA level at 100 mg/kg, po bid for 3 days starting 30 mins prior isoniazid-rifampicin administration measured 24 hrs post-last dose of isoniazid-rifampicin relative to control; assay type: functional, organism-based; design: dose 100 mg/kg; outline: as §3
Mus musculus [19] = test: Hepatoprotective activity against isoniazid-rifampicin induced liver injury in BALB/c mouse assessed as reduction in TNFalpha level at 100 mg/kg, po bid for 3 days starting 30 mins prior isoniazid-rifampicin administration measured 24 hrs post-last dose of isoniazid-rifampicin relative to control; assay type: functional, organism-based; design: dose 100 mg/kg
Outline: (§5)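 Cytokines measured in homogenized liver tissue by flow cytometry (488 nm laser, high-throughput sampler). Tissue from male BALB/c mice 24 h after final oral isoniazid 50 mg/kg + rifampicin 100 mg/kg. n = 6/group, mean ± SEM, one-way ANOVA/Newman–Keuls.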

Mus musculus [20] = test: Hepatoprotective activity against isoniazid-rifampicin induced liver injury in BALB/c mouse assessed as reduction in IL-12p70 level at 100 mg/kg, po bid for 3 days starting 30 mins prior isoniazid-rifampicin administration measured 24 hrs post-last dose of isoniazid-rifampicin relative to control; assay type: functional, organism-based; design: dose 100 mg/kg; outline: as §5
Mus musculus [21] = test: Hepatoprotective activity against isoniazid-rifampicin induced liver injury in BALB/c mouse assessed as change in SIRT6 mRNA level at 100 mg/kg, po bid for 3 days starting 30 mins prior isoniazid-rifampicin administration measured 24 hrs post-last dose of isoniazid-rifampicin relative to control; assay type: functional, organism-based; design: dose 100 mg/kg; outline: as §3
Mus musculus [22] = test: Hepatoprotective activity against isoniazid-rifampicin induced liver injury in BALB/c mouse assessed as reduction in fatty accumulation at 100 mg/kg, po bid for 3 days starting 30 mins prior isoniazid-rifampicin administration measured 24 hrs post-last dose of isoniazid-rifampicin relative to control; assay type: functional, organism-based; design: dose 100 mg/kg; outline: as §4
Mus musculus [23] = test: Hepatoprotective activity against isoniazid-rifampicin induced liver injury in BALB/c mouse assessed as change in SIRT2 mRNA level at 100 mg/kg, po bid for 3 days starting 30 mins prior isoniazid-rifampicin administration measured 24 hrs post-last dose of isoniazid-rifampicin relative to control; assay type: functional, organism-based; design: dose 100 mg/kg; outline: as §3
Mus musculus [24] = test: Hepatoprotective activity against isoniazid-rifampicin induced liver injury in BALB/c mouse assessed as reduction in IL-10 level at 100 mg/kg, po bid for 3 days starting 30 mins prior isoniazid-rifampicin administration measured 24 hrs post-last dose of isoniazid-rifampicin relative to control; assay type: functional, organism-based; design: dose 100 mg/kg; outline: as §5
Mus musculus [25] = test: Hepatoprotective activity against isoniazid-rifampicin induced liver injury in BALB/c mouse assessed as restoration of SIRT1 mRNA level at 100 mg/kg, po bid for 3 days starting 30 mins prior isoniazid-rifampicin administration measured 24 hrs post-last dose of isoniazid-rifampicin relative to control; assay type: functional, organism-based; design: dose 100 mg/kg; outline: as §3

Oc1ccc(/C=C/c2cc(O)cc(O)c2)cc1 [RESVERATROL]
Activity (Mus musculus [1]): inactive
Activity (Mus musculus [2]): 58%
Activity (Mus musculus [3]): 19%
Activity (Mus musculus [4]): 36%
Activity (Mus musculus [5]): inactive
Activity (Mus musculus [6]): 89%
Activity (Mus musculus [7]): Active
Activity (Mus musculus [8]): inactive
Activity (Mus musculus [9]): inactive
Activity (Mus musculus [10]): 34%
Activity (Mus musculus [11]): Active
Activity (Mus musculus [12]): Active
Activity (Mus musculus [13]): Active
Activity (Mus musculus [14]): inactive
Activity (Mus musculus [15]): inactive
Activity (Mus musculus [16]): inactive
Activity (Mus musculus [17]): inactive
Activity (Mus musculus [18]): inactive
Activity (Mus musculus [19]): Active
Activity (Mus musculus [20]): Active
Activity (Mus musculus [21]): inactive
Activity (Mus musculus [22]): Active
Activity (Mus musculus [23]): inactive
Activity (Mus musculus [24]): Active
Activity (Mus musculus [25]): Active
